Bioassay records (PubChem BioAssay)
This is one part of a sample in which hits are shown more often than they occur.
PfG6PD inh: PfG6PD (Plasmodium falciparum) enzyme inhibition; PfGluPho enzyme, NADPH resazurin-diaphorase fluorescence; inhibition, % at 20 µM; hit rate 0.78% among 350,000;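 active means inhibition reaching at least a set limit at 20 µM in the primary screen, cut at about 59% in these data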
Diaph act CS: activates diaphorase or chemically reduces, flagging diaphorase assay artifacts. Diaphorase/resazurin coupled assay, resorufin fluorescence, 16 min; active compounds read high; 1 = vehicle wells, 0 = NADH-free wells. activation factor at 20 µM. hit rate 0.005% among 190,000. AID 1229;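 active means diaphorase activity raised at least twofold by the compound at 20 µM; inactive means activation factor below 2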
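Test system: Clostridium kluyveri diaphorase, purified enzyme; input: enzyme 0.07 U/mL final; buffer or medium: 50 mM HEPES pH 7.4 with 4.542 mM MgCl2, 0.005% Tween 20; also added: 0.114 mM NADH and 0.1 mM resazurin, final amounts; schedule: 16 min enzyme reaction, ambient temperature; technique: fluorescence of resorufin, 544 nm excitation, 590 nm emission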
Diaph inh CS: inhibits diaphorase or chemically oxidizes, flagging diaphorase assay artifacts; diaphorase resazurin-to-resorufin fluorescence, NADH, 16 min; bacterial (C. kluyveri) enzyme, not human; inhibition, % at 20 µM; hit rate 0.69% among 190,000; AID 1217;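 active means primary screen inhibition at 20 µM above a set limit, cut at about 50% in these data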
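Assay system – diaphorase enzyme from Clostridium kluyveri · Amount – diaphorase 0.14 U/mL (working solution) · Times – reaction incubation of 16 min at room temperature · Controls – No-NADH positive control and DMSO neutral control · Signal – resorufin fluorescence 544/590 nm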
G6PDH CS: inhibits Leuconostoc G6PDH, flagging false hits in G6PDH-based assays; inhibition, % at 5 µM; AID 1020; Purified L. mesenteroides G6PDH, diaphorase/resazurin coupled fluorescence, 45 min; hit rate 0.12% among 200,000
Lmaj promast: Leishmania major promastigote growth inhibition. Leishmania major promastigotes, resazurin fluorescence viability. inhibition, % at 10 µM. hit rate 9% among 200,000;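 further: promastigotes grown with compound for 44 hours at 28 °C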
DTT redox prof: compounds producing H2O2 with reducing agent – biochemical, NIH compound library profiling, artefact control for MLSCN library redox annotation, primary screen | DTT-dependent redox cycling H2O2, phenol red/HRP absorbance; 100% = 100 µM peroxide control, 0% = buffer | activation, % at 10 µM | hit rate 0.03% among 200,000;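 active means activation of at least 50% relative to the plate's high and low controls in the primary single-dose screen; inactive means activation below 50%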;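 further: compound incubated with DTT at 0.8 mM final as the reducing agent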
Of the large screens only hits and unclear results are named; the others gave an inactive call. Unless noted, no stated cut-off is given here; in the data, active means inhibition above about 50%; inactive means the rest.

Cc1cc(SCC(=O)N/N=C/c2ccc(O)cc2O)c(C)cc1Br	Lmaj promast 99.6
O=C1/C(=N/n2cnnc2)c2ccccc2N1Cc1ccccc1	Lmaj promast 85 (no result: PfG6PD inh)
O=S(=O)(NCC(Nc1ccc(Cl)cc1)c1ccccc1)c1ccc(Cl)cc1 (centres undefined)	Lmaj promast 58
COC(=O)c1cc2c(ccn2-c2ccc(F)cc2)n1C(C)C	none
c1ccc(Cn2c(-c3ccco3)nc3nc4ccccc4nc32)cc1	none
CCOC(=O)C(CCCCOc1cccc(CC)c1)C(=O)OCC	none
O=C(CN1CCN(c2ccccn2)CC1)Nc1ccc(Oc2ccccc2)cc1	Lmaj promast 90
COc1ccc(/C=C(\NC(=O)c2ccccc2)C(=O)OCC2CCCN3CCCCC23)cc1OC (centres undefined)	Lmaj promast 73
CNC(=S)NNC(=O)c1sc(-c2cc(C)on2)nc1C	none (no result: Diaph act CS, Diaph inh CS, G6PDH CS, Lmaj promast, DTT redox prof)
Cc1cccn2c(=O)nc(SCC(=O)N3CCN(c4ccccc4)CC3)nc12	none (no result: Diaph act CS, Diaph inh CS, G6PDH CS, Lmaj promast, DTT redox prof)
CCc1[nH]nc2c1C(C(C)C)C(C#N)=C(N)O2 (centres undefined)	none (no result: Lmaj promast, DTT redox prof)
CCCCC(NC(=O)c1ccc(Cl)cc1)C(=O)O (centres undefined)	Lmaj promast 86
COc1ccc(S(=O)(=O)NC(C)C(=O)NCc2ccccn2)cc1OC (centres undefined)	none (no result: Diaph act CS, Diaph inh CS, G6PDH CS, Lmaj promast, DTT redox prof)
CC(C)(C)c1ccc(C(=O)N2CCC(NC(=O)c3ccccc3)CC2)cc1	none (no result: Diaph act CS, Diaph inh CS, G6PDH CS, Lmaj promast, DTT redox prof)
CN(C)CCNS(=O)(=O)c1ccc(N2CCN(c3ccc(F)cc3)CC2)c([N+](=O)[O-])c1	Lmaj promast 98
CCCCc1c(CCC)c(=N)c2ccccc2n1C	Lmaj promast 100
Cc1cc(Cl)ccc1NC(=S)NCCN1CCOCC1	Lmaj promast 60.2 (no result: DTT redox prof)
O=C(Nc1ccc([N+](=O)[O-])cc1Br)c1cccnc1	Lmaj promast 54
O=C(O)CSCc1cnn(-c2ccccc2)c1-n1cccc1	none
CCN(CC)c1ccc(/C=N/N2CCN(Cc3ccccc3)CC2)c(O)c1	Lmaj promast 92
CC(C)CNC(=O)c1ccccc1SCC(=O)NC12CC3CC(CC(C3)C1)C2	none
O=C(CN(C(=O)c1csnn1)c1cccc(Cl)c1)NCCc1ccccc1	none (no result: Diaph act CS, Diaph inh CS, G6PDH CS, Lmaj promast, DTT redox prof)
CCN(CC(=O)NCc1ccc(F)cc1)C(=O)c1ccc2c(c1)OCO2	none (no result: Diaph act CS, Diaph inh CS, G6PDH CS, Lmaj promast, DTT redox prof)
O=C(Cc1cccs1)Nc1nc(-c2ccc(F)cc2F)cs1	Lmaj promast 98
CNC(=O)COC(=O)[C@@H](Nc1ccc(S(=O)(=O)N2CCOCC2)cc1[N+](=O)[O-])C(C)C	Lmaj promast 55
C=C(C)COc1ccc2c(CC)cc(=O)oc2c1C	Lmaj promast 61.7 (no result: DTT redox prof)
C/C(=N\Nc1cccc2cccnc12)c1ccccn1	Lmaj promast 51
Cc1ccc(S(=O)(=O)N(C)c2ccc(OCC(=O)Nc3nc4c(ccc5ccccc54)s3)cc2)cc1	none
O=C(NC(=S)NCCN1CCOCC1)c1ccc(F)cc1	none
CSc1ccc(CN2CCN(C3CCCC3)C(CCO)C2)cc1 (centres undefined)	Lmaj promast 62
c1ccc(Cn2nnnc2C(c2cccnc2)N2CCN(c3ccccc3)CC2)cc1 (centres undefined)	Lmaj promast 99.2
COc1ccc(/C=N/Nc2nnc(-c3ncc[nH]3)c3ccccc23)cc1	none
COc1ccc(/C=N/NC(=O)c2ccccc2F)cc1CN1CCN(c2ccc(F)cc2)CC1	Lmaj promast 67
Cc1[nH]n2c(=O)cc(C(C)C)nc2c1-c1ccccc1	none
CCCn1c(C(=O)OC)cc2c1ccn2-c1ccc(F)cc1	Lmaj promast 99.2
COc1ccccc1NC(=S)N(Cc1ccco1)Cc1cc2cc(C)cc(C)c2[nH]c1=O	Lmaj promast 84.5
